From publication PMC3448846 (European neuropsychopharmacology : the journal of the …, 2012)
Like-named read-outs stand apart in the source and are kept apart here.

Experiments:
α5β3γ2 GABAA receptors = α5β3γ2 GABAA receptors (Rattus norvegicus, UniProt P18508+P19969); assay: Two electrode voltage clamp, modulation of EC3 GABA current in Xenopus oocytes; assay type: cell-based; details: for % of control current: EC3 GABA, α5β3γ2
α2β3γ2 GABAA receptors = α2β3γ2 GABAA receptors (Rattus norvegicus, UniProt P18508+P23576); assay: as above; assay type: cell-based
α1β3γ2 GABAA receptors = α1β3γ2 GABAA receptors (Rattus norvegicus, UniProt P18508+P62813); assay: as above; assay type: cell-based
α3β3γ2 GABAA receptors = α3β3γ2 GABAA receptors (Rattus norvegicus, UniProt P18508+P20236); assay: as above; assay type: cell-based
[1] = tested on: spatial learning and memory; assay: Morris water maze; assay type: in vivo, male Wistar rats; details: for effect on Morris water-maze performance on its own: WYS8 0.2, 1 and 10 mg/kg i.p., β-CCt 5 mg/kg i.p.
Outline: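 Male Wistar rats, 220–250 g, n=8/group, dosed i.p. in 85% water/14% propylene glycol/1% Tween 80 (sonicated) 20 min before each daily block for 5 acquisition days. Pool 200 cm wide with 23°C water; 15×10 cm platform 2 cm below the surface. Each block had 4 trials (max 120 s, 60 s interval, pseudorandom starts). Per-rat daily means were recorded. The probe trial measured target-region time and peripheral-ring distance.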

α1β3γ2 GABAA/BZ site = details: recombinant human receptors; ref Yin et al., 2010; cited from earlier work
α2β3γ2 GABAA/BZ site = details: α2 GABAA receptors; ref Yin et al., 2010; cited from earlier work
α3β3γ2 GABAA/BZ site = details: α3 GABAA receptors; ref Yin et al., 2010; cited from earlier work
[2] = Quantification in rat brain tissue; assay type: in vivo, Wistar rats; details: Wistar, intraperitoneal, 10 mg/kg, total brain concentration, highest behaviorally tested dose
α5β3γ2 GABAA/BZ site = details: α5 GABAA receptors; ref Yin et al., 2010; cited from earlier work
α1 GABAA receptors = details: after 7 days of treatment, ref Wu et al., 1995, cited from earlier work
[3] = tested on: spatial learning and memory; details: ref Savić et al, 2009, cited from earlier work
[4] = WYS8 0.2 and 10 mg/kg + DZP 2 mg/kg i.p.

Sequence of α1β3γ2 GABAA receptors (P62813 28-455): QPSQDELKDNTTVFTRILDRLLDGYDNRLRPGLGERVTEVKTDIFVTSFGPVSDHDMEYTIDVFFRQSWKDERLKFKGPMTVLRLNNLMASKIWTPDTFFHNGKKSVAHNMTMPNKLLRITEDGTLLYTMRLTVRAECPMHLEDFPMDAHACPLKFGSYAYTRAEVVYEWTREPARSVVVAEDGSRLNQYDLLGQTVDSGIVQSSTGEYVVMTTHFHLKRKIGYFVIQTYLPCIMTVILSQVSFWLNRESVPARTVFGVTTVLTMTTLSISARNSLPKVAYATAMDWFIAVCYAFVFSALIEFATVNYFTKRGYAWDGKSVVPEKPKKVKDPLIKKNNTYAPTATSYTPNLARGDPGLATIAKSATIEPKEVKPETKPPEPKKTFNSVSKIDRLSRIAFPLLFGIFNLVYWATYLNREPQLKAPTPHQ
Sequence of α1β3γ2 GABAA receptors (P63079 26-473 partner): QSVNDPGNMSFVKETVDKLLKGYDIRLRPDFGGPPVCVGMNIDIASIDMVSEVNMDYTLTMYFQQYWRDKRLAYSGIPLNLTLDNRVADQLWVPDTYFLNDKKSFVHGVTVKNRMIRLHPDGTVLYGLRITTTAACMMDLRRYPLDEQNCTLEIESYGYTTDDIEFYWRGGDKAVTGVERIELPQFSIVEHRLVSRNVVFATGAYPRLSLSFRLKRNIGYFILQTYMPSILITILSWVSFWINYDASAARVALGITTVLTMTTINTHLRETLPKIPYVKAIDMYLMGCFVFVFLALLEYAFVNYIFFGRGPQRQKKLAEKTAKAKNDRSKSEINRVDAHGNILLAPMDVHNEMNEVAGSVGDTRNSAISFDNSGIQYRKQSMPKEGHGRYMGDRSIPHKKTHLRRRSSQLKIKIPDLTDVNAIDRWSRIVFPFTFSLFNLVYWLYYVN
Sequence of α1β3γ2 GABAA receptors (P18508 39-466): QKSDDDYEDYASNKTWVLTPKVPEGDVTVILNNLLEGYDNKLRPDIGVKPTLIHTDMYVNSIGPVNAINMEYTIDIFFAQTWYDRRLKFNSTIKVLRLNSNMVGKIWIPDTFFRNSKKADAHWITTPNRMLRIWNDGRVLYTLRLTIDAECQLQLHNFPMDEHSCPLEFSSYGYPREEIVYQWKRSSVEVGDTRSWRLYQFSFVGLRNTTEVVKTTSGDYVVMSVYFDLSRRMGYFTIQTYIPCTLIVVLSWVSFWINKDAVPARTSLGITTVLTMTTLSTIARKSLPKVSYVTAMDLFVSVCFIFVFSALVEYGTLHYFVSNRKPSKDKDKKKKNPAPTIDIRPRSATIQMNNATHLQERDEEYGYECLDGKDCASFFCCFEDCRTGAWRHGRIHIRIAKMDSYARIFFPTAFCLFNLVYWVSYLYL
Sequence of α5β3γ2 GABAA receptors (P19969 32-464 limits assumed): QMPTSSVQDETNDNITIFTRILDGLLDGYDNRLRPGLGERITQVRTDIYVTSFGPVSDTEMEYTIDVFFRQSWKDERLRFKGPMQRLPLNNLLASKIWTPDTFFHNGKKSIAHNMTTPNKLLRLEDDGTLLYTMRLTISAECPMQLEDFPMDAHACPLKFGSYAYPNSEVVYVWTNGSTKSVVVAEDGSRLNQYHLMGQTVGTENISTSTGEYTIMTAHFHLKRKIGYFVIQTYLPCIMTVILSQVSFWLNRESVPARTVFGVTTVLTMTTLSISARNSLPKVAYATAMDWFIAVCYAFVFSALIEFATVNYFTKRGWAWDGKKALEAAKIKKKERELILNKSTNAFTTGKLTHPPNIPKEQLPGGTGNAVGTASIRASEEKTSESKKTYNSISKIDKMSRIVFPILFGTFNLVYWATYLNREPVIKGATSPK
Sequence of α5β3γ2 GABAA receptors (P63079 26-473 partner): as the sequence (P63079 26-473 partner) above
Sequence of α5β3γ2 GABAA receptors (P18508 39-466): as the sequence (P18508 39-466) above
Sequence of α3β3γ2 GABAA receptors (P20236 29-493): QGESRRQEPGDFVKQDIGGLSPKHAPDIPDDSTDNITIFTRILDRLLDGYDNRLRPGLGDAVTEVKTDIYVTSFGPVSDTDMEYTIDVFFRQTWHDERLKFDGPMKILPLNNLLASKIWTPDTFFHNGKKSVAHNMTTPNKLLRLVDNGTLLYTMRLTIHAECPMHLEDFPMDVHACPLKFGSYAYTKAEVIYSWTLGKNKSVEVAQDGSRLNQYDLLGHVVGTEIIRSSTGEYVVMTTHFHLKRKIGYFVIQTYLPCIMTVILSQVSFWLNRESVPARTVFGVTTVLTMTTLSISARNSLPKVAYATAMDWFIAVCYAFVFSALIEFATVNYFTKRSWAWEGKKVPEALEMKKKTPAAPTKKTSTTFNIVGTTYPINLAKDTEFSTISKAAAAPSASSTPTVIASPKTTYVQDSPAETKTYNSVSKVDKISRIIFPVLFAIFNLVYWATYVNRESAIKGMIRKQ
Sequence of α3β3γ2 GABAA receptors (P63079 26-473 partner): as the sequence (P63079 26-473 partner) above
Sequence of α3β3γ2 GABAA receptors (P18508 39-466): as the sequence (P18508 39-466) above
Sequence of α2β3γ2 GABAA receptors (P23576 29-451): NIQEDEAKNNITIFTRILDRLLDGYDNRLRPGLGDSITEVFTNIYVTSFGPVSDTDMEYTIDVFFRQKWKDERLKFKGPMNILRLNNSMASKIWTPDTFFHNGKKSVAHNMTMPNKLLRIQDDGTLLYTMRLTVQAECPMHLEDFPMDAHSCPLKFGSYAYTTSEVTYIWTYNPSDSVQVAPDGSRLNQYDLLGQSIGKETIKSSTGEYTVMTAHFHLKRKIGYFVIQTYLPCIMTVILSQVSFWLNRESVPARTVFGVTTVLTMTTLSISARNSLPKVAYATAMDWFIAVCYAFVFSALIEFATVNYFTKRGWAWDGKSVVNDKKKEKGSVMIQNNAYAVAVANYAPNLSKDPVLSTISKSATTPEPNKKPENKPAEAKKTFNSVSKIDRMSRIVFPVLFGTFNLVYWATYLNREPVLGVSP
Sequence of α2β3γ2 GABAA receptors (P63079 26-473 partner): as the sequence (P63079 26-473 partner) above
Sequence of α2β3γ2 GABAA receptors (P18508 39-466): as the sequence (P18508 39-466) above

## CN1C(=O)CN=C(c2ccccc2)c2cc(Cl)ccc21 [DZP, diazepam, reference compound]
α5β3γ2 GABAA receptors; read-out: % of control current
  remaining activity at 0.01 µM: 160 ± 2%
α2β3γ2 GABAA receptors; read-out: % of control current
  remaining activity at 0.01 µM: 193 ± 5%
α1β3γ2 GABAA receptors; read-out: % of control current
  remaining activity at 0.01 µM: 136 ± 3%
α3β3γ2 GABAA receptors; read-out: % of control current
  remaining activity at 0.01 µM: 167 ± 8%
[1]; 2 mg/kg i.p., vs solvent-treated controls
  total distance travelled during acquisition: significantly longer distances than solvent-treated controls during all five days

## C#Cc1cccc2c1[nH]c1cnc(C(=O)OC(C)(C)C)cc12 [WYS8, 8-ethynyl-β-carboline-3-carboxylate-t-butyl ester]
α1β3γ2 GABAA/BZ site
  binding affinity at α1 GABAA receptors: sub-nanomolar
α2β3γ2 GABAA/BZ site
  Ki: 0.111 µM
α3β3γ2 GABAA/BZ site
  Ki: 0.102 µM
α5β3γ2 GABAA receptors; 10 nM compound
  % of control current: no significant stimulation
α5β3γ2 GABAA receptors; 100 nM compound
  % of control current: non-significant changes
α5β3γ2 GABAA receptors; 1 μM compound, α5 GABAA receptors
  modulation of EC3 GABA response: significant, though relatively small negative modulation
α2β3γ2 GABAA receptors; 10 nM compound, EC3 GABA, α2β3γ2
  % of control current: no significant stimulation
α2β3γ2 GABAA receptors; read-out: % of control current
  remaining activity at 0.1 µM: 109 ± 2%
[2]
  concentration at 20 min: < 0.1 µM
α1β3γ2 GABAA receptors; at 100 nM, α1-subtype
  potentiation: 40%
α1β3γ2 GABAA receptors; read-out: % of control current
  remaining activity at 0.01 µM: 124 ± 3%
  remaining activity at 0.1 µM: 141 ± 5%
α3β3γ2 GABAA receptors; 10 nM compound, EC3 GABA, α3β3γ2
  % of control current: no significant stimulation
α3β3γ2 GABAA receptors; read-out: % of control current
  remaining activity at 0.1 µM: 126 ± 7%
α5β3γ2 GABAA/BZ site
  Ki: 0.208 µM
[1]; WYS8 0.2, 1 and 10 mg/kg + DZP 2 mg/kg i.p.
  effect of addition to DZP on DZP's actions in the water maze: did not generally affect the BZ’s actions
[1]; WYS8 0.2, 1 and 10 mg/kg + β-CCt 5 mg/kg i.p.
  activity in the water maze when combined with β-CCt: devoid of any activity
[1]
  effect on Morris water-maze performance on its own: no substantial effect
[1]; [4]
  latency on the fourth day, combination with DZP vs DZP alone: significantly longer latencies than those treated with DZP alone
  total distance on the fourth day, combination with DZP vs DZP alone: significantly longer distances than those treated with DZP alone

## CCN(CC)CCN1C(=O)CN=C(c2ccccc2F)c2cc(Cl)ccc21 [flurazepam]
α1 GABAA receptors; cerebellum
  decrease of binding of radiolabelled zolpidem: 23%
α1 GABAA receptors; hippocampus
  decrease of binding of radiolabelled zolpidem: 14%

## CC(C)(C)OC(=O)c1cc2c(cn1)[nH]c1ccccc12 [β-CCt, t-butyl-β-carboline-3-carboxylate, reference compound]
α1β3γ2 GABAA/BZ site
  binding affinity at α1 GABAA receptors: sub-nanomolar
[3]; acquisition
  effect on spatial learning deficits induced by DZP in the water maze: almost completely abolished
[3]
  effect on spatial memory deficits induced by DZP, probe trial: at least partially prevented
[1]
  effect on Morris water-maze performance on its own: no substantial effect
